ChEMBL document CHEMBL5058577, “EUbOPEN Chemogenomics Library 2 (Multiplex)” (2022)

Tested on: Fibroblast
Experiment: Multiplex assay against human fibroblast
Format: toxicity, cell-based
Outline: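 With compound added, live cells were imaged on a CQ1 microscope at 37°C and 5% CO2; staining with Hoechst33342, BioTracker Green Microtubule Cytoskeleton Dye, MitoTracker Red and Annexin V Alexa Fluor 680 had been done at seeding. The CellPathfinder machine-learning gating scheme split cells into Hoechst high-intensity objects or normal cells, normal cells into healthy, pyknosed or fragmented nuclei, and pyknosed cells into mitotic or apoptotic. The tubulin, mitochondrial-mass and membrane-permeability phenotypes are per cents of healthy-nucleus cells.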

[1] = 12 h, 1 µM, compound concentration 1 uM, replicate 1
[2] = 12 h, 1 µM, compound concentration 1 uM, replicate 2
[3] = 12 h, 10 µM, compound concentration 10 uM, replicate 1
[4] = 12 h, 10 µM, compound concentration 10 uM, replicate 2
[5] = 24 h, 1 µM, compound concentration 1 uM, replicate 1
[6] = 24 h, 1 µM, compound concentration 1 uM, replicate 2
[7] = 24 h, 10 µM, compound concentration 10 uM, replicate 1
[8] = 24 h, 10 µM, compound concentration 10 uM, replicate 2
[9] = 48 h, 1 µM, compound concentration 1 uM, replicate 1
[10] = 48 h, 1 µM, compound concentration 1 uM, replicate 2
[11] = 48 h, 10 µM, compound concentration 10 uM, replicate 1
[12] = 48 h, 10 µM, compound concentration 10 uM, replicate 2

## C[C@@H]1C[C@H]2[C@@H]3CCC4=CC(=O)C=C[C@]4(C)[C@@]3(F)[C@@H](O)C[C@]2(C)[C@@]1(O)C(=O)CO [DEXAMETHASONE]
[1]
  Population Apoptotic (%): 62%
  Population Fragmented Nuclei (%): 18%
  Population Healthy Nuclei (%): 66%
  Population Hoechst High Intensity Objects (%): 7%
  Population Membrane Permeable-Phenotype (%): 0%
  Population Mitochondria Different-Phenotype (%): 2%
  Population Mitotic Cells (%): 37%
  Population Normal (%): 92%
  Population Pyknosed Nuclei (%): 15%
  Population Tubulin-Different-Phenotype (%): 26%
[2]
  Population Apoptotic (%): 38%
  Population Fragmented Nuclei (%): 30%
  Population Healthy Nuclei (%): 48%
  Population Hoechst High Intensity Objects (%): 3%
  Population Membrane Permeable-Phenotype (%): 9%
  Population Mitochondria Different-Phenotype (%): 4%
  Population Mitotic Cells (%): 61%
  Population Normal (%): 96%
  Population Pyknosed Nuclei (%): 20%
  Population Tubulin-Different-Phenotype (%): 52%
[3]
  Population Apoptotic (%): 35%
  Population Fragmented Nuclei (%): 20%
  Population Healthy Nuclei (%): 65%
  Population Hoechst High Intensity Objects (%): 2%
  Population Membrane Permeable-Phenotype (%): 1%
  Population Mitochondria Different-Phenotype (%): 5%
  Population Mitotic Cells (%): 65%
  Population Normal (%): 98%
  Population Pyknosed Nuclei (%): 13%
  Population Tubulin-Different-Phenotype (%): 22%
[4]
  Population Apoptotic (%): 30%
  Population Fragmented Nuclei (%): 24%
  Population Healthy Nuclei (%): 52%
  Population Hoechst High Intensity Objects (%): 6%
  Population Membrane Permeable-Phenotype (%): 4%
  Population Mitochondria Different-Phenotype (%): 2%
  Population Mitotic Cells (%): 69%
  Population Normal (%): 93%
  Population Pyknosed Nuclei (%): 23%
  Population Tubulin-Different-Phenotype (%): 53%
[5]
  Population Apoptotic (%): 48%
  Population Fragmented Nuclei (%): 14%
  Population Healthy Nuclei (%): 68%
  Population Hoechst High Intensity Objects (%): 5%
  Population Membrane Permeable-Phenotype (%): 1%
  Population Mitochondria Different-Phenotype (%): 3%
  Population Mitotic Cells (%): 52%
  Population Normal (%): 94%
  Population Pyknosed Nuclei (%): 17%
  Population Tubulin-Different-Phenotype (%): 26%
[6]
  Population Apoptotic (%): 31%
  Population Fragmented Nuclei (%): 29%
  Population Healthy Nuclei (%): 50%
  Population Hoechst High Intensity Objects (%): 6%
  Population Membrane Permeable-Phenotype (%): 4%
  Population Mitochondria Different-Phenotype (%): 1%
  Population Mitotic Cells (%): 68%
  Population Normal (%): 93%
  Population Pyknosed Nuclei (%): 19%
  Population Tubulin-Different-Phenotype (%): 53%
[7]
  Population Apoptotic (%): 42%
  Population Fragmented Nuclei (%): 15%
  Population Healthy Nuclei (%): 65%
  Population Hoechst High Intensity Objects (%): 3%
  Population Membrane Permeable-Phenotype (%): 1%
  Population Mitochondria Different-Phenotype (%): 6%
  Population Mitotic Cells (%): 57%
  Population Normal (%): 96%
  Population Pyknosed Nuclei (%): 18%
  Population Tubulin-Different-Phenotype (%): 22%
[8]
  Population Apoptotic (%): 30%
  Population Fragmented Nuclei (%): 30%
  Population Healthy Nuclei (%): 44%
  Population Hoechst High Intensity Objects (%): 6%
  Population Membrane Permeable-Phenotype (%): 10%
  Population Mitochondria Different-Phenotype (%): 2%
  Population Mitotic Cells (%): 69%
  Population Normal (%): 93%
  Population Pyknosed Nuclei (%): 24%
  Population Tubulin-Different-Phenotype (%): 45%
[9]
  Population Apoptotic (%): 46%
  Population Fragmented Nuclei (%): 22%
  Population Healthy Nuclei (%): 52%
  Population Hoechst High Intensity Objects (%): 6%
  Population Membrane Permeable-Phenotype (%): 2%
  Population Mitochondria Different-Phenotype (%): 4%
  Population Mitotic Cells (%): 53%
  Population Normal (%): 93%
  Population Pyknosed Nuclei (%): 24%
  Population Tubulin-Different-Phenotype (%): 34%
[10]
  Population Apoptotic (%): 37%
  Population Fragmented Nuclei (%): 38%
  Population Healthy Nuclei (%): 46%
  Population Hoechst High Intensity Objects (%): 4%
  Population Membrane Permeable-Phenotype (%): 4%
  Population Mitotic Cells (%): 62%
  Population Normal (%): 95%
  Population Pyknosed Nuclei (%): 14%
  Population Tubulin-Different-Phenotype (%): 53%
[11]
  Population Apoptotic (%): 50%
  Population Fragmented Nuclei (%): 22%
  Population Healthy Nuclei (%): 55%
  Population Hoechst High Intensity Objects (%): 4%
  Population Membrane Permeable-Phenotype (%): 0%
  Population Mitochondria Different-Phenotype (%): 7%
  Population Mitotic Cells (%): 50%
  Population Normal (%): 95%
  Population Pyknosed Nuclei (%): 22%
  Population Tubulin-Different-Phenotype (%): 19%
[12]
  Population Apoptotic (%): 37%
  Population Fragmented Nuclei (%): 36%
  Population Healthy Nuclei (%): 43%
  Population Hoechst High Intensity Objects (%): 7%
  Population Membrane Permeable-Phenotype (%): 10%
  Population Mitochondria Different-Phenotype (%): 0%
  Population Mitotic Cells (%): 62%
  Population Normal (%): 92%
  Population Pyknosed Nuclei (%): 20%
  Population Tubulin-Different-Phenotype (%): 39%
